# Source: PubChem
# An excerpt weighted towards active compounds, which were near 1.4% of everything screened.
# Env fusion inh: inhibitors of HIV Env-mediated cell fusion; HeLa-JRFL Env/CEM21 cell fusion, luciferase; inhibition, % at 12.3 µM; actives 1.1% (n = 360,000); AID 651610;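 active = mean replicate inhibition score of at least 50 and every replicate individually at or above 50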;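 also: 0% = plate neutral controls and 100% = maraviroc near 300 nM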
# GSK3beta inhib: human GSK3beta kinase inhibition; activity score (negative = inhibition), % at 10 µM; actives 0.038% (n = 300,000); P49841; AID 2097; GST-GSK3beta kinase, ADP-Glo luminescence, 60 min; stronger effect = lower value;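 active = more than half of replicate wells score below -50%, meaning over 50% inhibition versus plate controls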;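 also: 0% = median DMSO wells and -100% = median GW8510 positive control wells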
#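 Test system: GST-fused GSK3beta enzyme, cell-free | Quantity: 1.6 ng GST-GSK3beta enzyme per well | Reagent: 25 µM ATP with peptide substrate | Schedule: 60 min enzyme reaction, room temperature | Signal: Luminescent ADP-Glo measurement of ADP formed | Read-out basis: Score relative to plate controls | Control set: DMSO and 20 µM GW8510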
# GSK3 alpha inh: inhibitors of human GSK-3 alpha kinase; P49840; ADP-Glo luminescence, 60 min; inhibition, % at 10 µM; actives 0.1% (n = 320,000); AID 2650;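 active = more than half of replicates show inhibition above 20%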;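 also: GST-tagged GSK-3 alpha with peptide substrate and 25 µM ATP; 0% = DMSO neutral wells and 100% = GW8510 positive control wells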
# Target sequence (P49840 whole entry, looked up): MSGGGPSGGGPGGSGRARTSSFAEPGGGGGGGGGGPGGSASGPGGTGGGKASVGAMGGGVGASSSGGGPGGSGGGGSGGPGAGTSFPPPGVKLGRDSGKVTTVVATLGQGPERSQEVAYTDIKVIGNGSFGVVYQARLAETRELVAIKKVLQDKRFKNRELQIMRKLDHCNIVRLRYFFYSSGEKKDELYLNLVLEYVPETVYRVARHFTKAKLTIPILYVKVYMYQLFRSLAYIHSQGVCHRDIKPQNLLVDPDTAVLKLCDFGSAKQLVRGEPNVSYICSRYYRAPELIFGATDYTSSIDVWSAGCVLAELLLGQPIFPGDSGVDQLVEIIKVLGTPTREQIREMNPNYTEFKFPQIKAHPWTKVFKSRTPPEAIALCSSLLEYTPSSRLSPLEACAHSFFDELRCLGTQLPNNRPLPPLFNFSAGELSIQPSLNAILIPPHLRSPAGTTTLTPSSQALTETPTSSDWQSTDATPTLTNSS
# STK33 kinase inh: blocks human STK33 kinase activity. purified STK33, MBP phosphorylation, ADP-Glo luminescence. inhibition, % at 10 µM. actives 0.073% (n = 320,000);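 active = inhibition at or above 25%, using the most active replicate where run in duplicate; inactive = inhibition below 25%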
# CDK5 inh: blocks human CDK5/p35 kinase activity; Q00535+Q15078; AID 488839; inhibition, % at 10 µM; actives 0.01% (n = 330,000); Recombinant CDK5/p35, ADP-Glo luminescence, 60 min;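 active = highest replicate inhibition of at least 50% and at least 75% of replicates reaching 50%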;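 also: plate controls were DMSO neutral control for no effect and GW8510 at 10 µM for full effect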
# INS-1E GSIS act: GLuc luminescence reporter in INS-1E cells, primary screen for activators of glucose-dependent secretion of insulin; actives 0.61% (n = 370,000); INS-1E GLuc reporter insulin secretion, 2-3 h; activation, % at 16.6 µM; AID 743287;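 active = lowest replicate activation of at least 40%, so every replicate reaches that level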;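 also: 0% = median of neutral control wells and 100% = median of IBMX positive control wells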
# * = called active by the depositor; . = not tested or not shown; [ ] = remark or other dose.
SMILES,Env fusion inh,GSK3beta inhib,GSK3 alpha inh,STK33 kinase inh,CDK5 inh,INS-1E GSIS act
C[C@@H]1CN([C@@H](C)CO)C(=O)Cc2cc(NC(=O)Cn3cnnn3)ccc2O[C@@H]1CN(C)Cc1ccc(C(F)(F)F)cc1,-18[16.7 µM],.,.,.,.,-7
COc1ccc(C(=O)c2cnc3ccccc3c2-c2ccccc2)cc1,91*,1,-1,0,1,.
C=CCc1ccccc1Oc1cc(F)nc(N)n1,1,4,1,-1,1,4
CC(=C/c1ccccc1)/C=N/NC(=O)c1nnn(-c2nonc2N)c1CN1CCC(C)CC1,22,0,1,-2,1,-39
COc1cccc(/C=N/Nc2ccnc(=O)[nH]2)c1O,65*,-2,-1,-1,3,4
CO[C@H]1CN(C)C(=O)c2ccc(NC(=O)Nc3cccc(F)c3)cc2OC[C@@H](C)N(C(C)=O)C[C@H]1C,65*[16.7 µM],.,.,.,.,-8
CC(OC(=O)CCN1C(=O)C2CC=CCC2C1=O)C(=O)Nc1cccc(Cl)c1 (configuration not stated),19,-1,0,-2,0,63*
CC(C)Cc1nc2oc3c(NCc4cccnc4)ncnc3c2c2c1CCC2,-9,1,-1,-1,0,75*
CCc1nnc(NC(=O)C(c2ccccc2)c2ccccc2)s1,16,1,-2,1,0,103*
Cc1nc2c(-c3ccc(F)cc3)c(C)nn2c(C)c1CCC(=O)N1CCN(c2ccc(F)cc2)CC1,56*,0,-3,0,1,-29
CCC(=O)Nc1ccc2c(c1)C(=O)N(C)C[C@@H](OC)[C@H](C)CN(CC1CC1)[C@H](C)CO2,.,.,.,.,.,5
CCOc1ccc(C(=O)NC(=S)Nc2ccc(NC(=O)c3ccco3)cc2)cc1[N+](=O)[O-],-6,5,13,10,0,43*
O=C1c2ccccc2NC(c2ccccn2)N1c1ccc(Cl)cc1 (configuration not stated),.,2,1,2,1,62*
Cc1nc2sc(C(c3ccco3)N3CCC(Cc4ccccc4)CC3)c(O)n2n1 (configuration not stated),82*,-1,-2,1,3,16
C[C@@H]1CCCCO[C@@H](CN(C)C(=O)c2ccncc2)[C@H](C)CN([C@H](C)CO)C(=O)c2cc(NC(=O)NC3CCCCC3)ccc2O1,-23[16.7 µM],.,.,.,.,11
O=C(C[C@H]1C[C@@H]2c3cc(NS(=O)(=O)c4ccc(F)cc4)ccc3O[C@@H]2[C@H](CO)O1)NCc1ccncc1,.,.,.,.,.,-2
NC(Cc1ccc(C(F)(F)F)cc1)c1csc(NC(=O)Nc2ccccc2Oc2ccccc2)n1 (configuration not stated),54,.,.,.,.,6
COCC#Cc1cnc2c(c1)C(=O)N([C@@H](C)CO)C[C@@H](C)[C@@H](CN(C)C(=O)Cc1cccnc1)O2,.,.,.,.,.,2
Cc1ccc(S(=O)(=O)N2CCN(S(C)(=O)=O)C2c2ccccc2)cc1 (configuration not stated),.,-1,0,-1,0,.
CN1CCN(c2ccccc2NC(=O)c2ccc(-c3ccccc3)cc2)CC1,.,0,0,2,1,.
CCc1cccc(CC)c1NC(=O)COC(=O)c1cccc(S(=O)(=O)N2CCc3ccccc3C2)c1,23,6,-3,-1,-2,.
CCCC(=O)Nc1ccc2c(c1)OC[C@@H](C)N(C(=O)c1ccccc1F)C[C@@H](C)[C@H](OC)CN(C)C2=O,.,.,.,.,.,-19
C[C@@H]1CN([C@H](C)CO)S(=O)(=O)c2ccc(Br)cc2O[C@H]1CN(C)Cc1ccccc1,-4[16.7 µM],.,.,.,.,-4
Cc1cnc(C)c(Nc2nc(C(N)Cc3ccc(C(F)(F)F)cc3)cs2)n1 (configuration not stated),106*,.,.,.,.,-36
O=C(C[n+]1ccccc1)c1ccc(-c2ccccc2)cc1,8,2,1,0,3,0
CCn1c(SCC(=O)N2CCN(c3ccccc3)CC2)nnc1-c1cc2cc(Cl)ccc2o1,68*,-1,-2,-1,1,.
O=[N+]([O-])c1cccc(COc2ccccc2CN2CCOCC2)c1,56*,.,.,.,0,-2
O=C(NCC[C@H]1CC[C@@H](NC(=O)C2CCC2)[C@@H](CO)O1)Nc1ccc(Cl)cc1,18[16.7 µM],.,.,.,.,-8
NCCCNc1nc(N)c([N+](=O)[O-])c(NC2CCCCC2)n1,-441,1,73*,2,-1,10
O=C(CC1CC1)N[C@H]1CC[C@H](CCNS(=O)(=O)c2ccc(Cl)cc2)O[C@@H]1CO,11[16.7 µM],.,.,.,.,-3
